Data on 5 molecules can be found in ChEMBL document CHEMBL3580574, “Design, Synthesis, and Biological Evaluation of Hexacyclic Tetracyclines as Potent, Broad Spectrum Antibacterial Agents” (J Med Chem, 2015).

SMILES strings stand for the structures. ≈ marks a conversion by molar mass, not a printed value.

Common to all, as to format: functional
The test system of assay [1] is Escherichia coli. The experiment in a line: Antibacterial activity against Escherichia coli 107 ATCC 25922 assessed as bacterial growth inhibition by susceptibility testing assay. As to conditions: Escherichia coli, 107 ATCC 25922; read-out: MIC. Summed up: (§1)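 Broth microdilution MIC per CLSI in cation-adjusted Mueller Hinton broth, made fresh and held at 4 °C before testing. Medium supplemented with lysed horse blood where appropriate. Compound stocks prepared and serially diluted in sterile deionized water. Runs were accepted against QC ranges for comparator antibiotics and ATCC QC strains.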

The next assay relates to Streptococcus pneumoniae. The experiment in a line: Antibacterial activity against tet(M) tetracycline-resistant Streptococcus pneumoniae 160 assessed as bacterial growth inhibition by susceptibility testing assay. As to conditions: Streptococcus pneumoniae, 160; read-out: MIC.
The subject of a further assay is Klebsiella pneumoniae. The assay can be described thus: Antibacterial activity against Klebsiella pneumoniae 457 harboring CTX-M-15 gene assessed as bacterial growth inhibition by susceptibility testing assay. The settings on record: Klebsiella pneumoniae, 457; read-out: MIC. The method, boiled down: (§2)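 Broth microdilution MIC per CLSI in 96-well plates; compound stocks prepared and serially diluted in sterile deionized water; cation-adjusted Mueller Hinton broth prepared fresh and held at 4 °C before testing, supplemented with lysed horse blood as appropriate; runs accepted when comparator antibiotics fell within QC ranges for appropriate ATCC quality control strains.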

In assay [2] the test system is Staphylococcus aureus. The assay can be described thus: Antibacterial activity against Staphylococcus aureus 101 ATCC 29213 assessed as bacterial growth inhibition by susceptibility testing assay. As to conditions: Staphylococcus aureus, 101 ATCC 29213; read-out: MIC. Summed up:
as §1

The test system of the next assay is Acinetobacter baumannii. The experiment in a line: Antibacterial activity against tet(B) tetracycline-resistant Acinetobacter baumannii 250 assessed as bacterial growth inhibition by susceptibility testing assay. As to conditions: Acinetobacter baumannii, 250; read-out: MIC. Summed up: as §2
For a further assay, the system named is Proteus mirabilis. The assay can be described thus: Antibacterial activity against Proteus mirabilis 385 assessed as bacterial growth inhibition by susceptibility testing assay. As to conditions: Proteus mirabilis, 385; read-out: MIC. Summed up: as §1
A further assay has as its system Enterobacter cloacae. The experiment in a line: Antibacterial activity against tet(A) tetracycline-resistant Enterobacter cloacae 603 assessed as bacterial growth inhibition by susceptibility testing assay. As to conditions: Enterobacter cloacae, 603; read-out: MIC. Summed up:
as §2

In assay [3] the test system is Staphylococcus aureus. The assay can be described thus: Antibacterial activity against methicillin-resistant, tet(M) tetracycline-resistant Staphylococcus aureus 161 assessed as bacterial growth inhibition by susceptibility testing assay. As to conditions: Staphylococcus aureus, 161; read-out: MIC. The method, boiled down:
as §2

For assay [4], the system named is Escherichia coli. The experiment in a line: Antibacterial activity against tet(A) tetracycline-resistant Escherichia coli 155 assessed as bacterial growth inhibition by susceptibility testing assay. As to conditions: Escherichia coli, 155; read-out: MIC. The method, boiled down:
as §2

In another assay the test system is Burkholderia cenocepacia. The experiment in a line: Antibacterial activity against Burkholderia cenocepacia 240 assessed as bacterial growth inhibition by susceptibility testing assay. The settings on record: Burkholderia cenocepacia, 240; read-out: MIC. Summed up: (§3)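 Medium supplemented with lysed horse blood where appropriate. Compound stocks prepared and serially diluted in sterile deionized water. Runs were accepted against QC ranges for comparator antibiotics and ATCC QC strains.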

A further assay deals with Pseudomonas aeruginosa. The assay can be described thus: Antibacterial activity against Pseudomonas aeruginosa 555 BAA-47 assessed as bacterial growth inhibition by susceptibility testing assay. As to conditions: Pseudomonas aeruginosa, 555 BAA-47; read-out: MIC. Summed up: as §1
The test system of assay [5] is Staphylococcus aureus. The assay can be described thus: Antibacterial activity against tet(K) tetracycline-resistant Staphylococcus aureus 158 assessed as bacterial growth inhibition by susceptibility testing assay. The settings on record: Staphylococcus aureus, 158; read-out: MIC.
The next assay deals with Enterococcus faecium. The experiment in a line: Antibacterial activity against tet(M) tetracycline-resistant Enterococcus faecium 404 assessed as bacterial growth inhibition by susceptibility testing assay. The settings on record: Enterococcus faecium, 404; read-out: MIC.
Another assay deals with Enterococcus faecalis. The assay can be described thus: Antibacterial activity against tet(M) tetracycline-resistant Enterococcus faecalis 327 assessed as bacterial growth inhibition by susceptibility testing assay. As to conditions: Enterococcus faecalis, 327; read-out: MIC. The method, boiled down:
as §2

In assay [6] the test system is Stenotrophomonas maltophilia. The experiment in a line: Antibacterial activity against Stenotrophomonas maltophilia 256 assessed as bacterial growth inhibition by susceptibility testing assay. The settings on record: Stenotrophomonas maltophilia, 256; read-out: MIC. The method, boiled down:
as §3

Regarding `CN(C)[C@@H]1C(O)=C(C(N)=O)C(=O)[C@@]2(O)C(O)=C3C(=O)c4c(O)c5c(c(OC(F)(F)F)c4C[C@H]3C[C@@H]12)[C@@H]1[C@@H](CCN1C)CN5`, the MIC (usually the lowest concentration that inhibits growth of the organism) is at most 0.0156 µg/mL with Escherichia coli [1]; at most 0.0156 µg/mL with Streptococcus pneumoniae; 0.5 µg/mL (≈ 0.822 µM) in the assay on Klebsiella pneumoniae; 0.0625 µg/mL (≈ 0.103 µM) in the assay on Staphylococcus aureus [2]; 1 µg/mL (≈ 1.64 µM) with Acinetobacter baumannii; 2 µg/mL (≈ 3.29 µM) in the assay with Proteus mirabilis. The minimal inhibitory concentration (MIC) is 0.5 µg/mL (≈ 0.822 µM) with Enterobacter cloacae; 0.125 µg/mL (≈ 0.205 µM) in the assay with Staphylococcus aureus [3]; 0.0312 µg/mL (≈ 0.0513 µM) in the assay with Escherichia coli [4]; 8 µg/mL (≈ 13.1 µM) in the assay with Burkholderia cenocepacia; 8 µg/mL (≈ 13.1 µM) in the assay with Pseudomonas aeruginosa; at most 0.0156 µg/mL in the assay on Staphylococcus aureus [5]. For the same molecule, the results for the MIC (in the assay with Enterococcus faecium; with Enterococcus faecalis; in assay [6]) were at most 0.0156 µg/mL, 0.0312 µg/mL (≈ 0.0513 µM) and 0.25 µg/mL (≈ 0.411 µM), respectively.
As to `CC1C[C@H]2CNc3c(O)c4c(c(OC(F)(F)F)c3[C@H]2N1C)C[C@H]1C[C@H]2[C@H](N(C)C)C(O)=C(C(N)=O)C(=O)[C@@]2(O)C(O)=C1C4=O` (stereo not given in full), the MIC with Escherichia coli [1] was at most 0.0156 µg/mL; in the assay with Streptococcus pneumoniae, at most 0.0156 µg/mL; with Klebsiella pneumoniae, 2 µg/mL (≈ 3.21 µM); with Staphylococcus aureus [2] it was 0.0312 µg/mL (≈ 0.0501 µM); in the assay with Acinetobacter baumannii it was 1 µg/mL (≈ 1.61 µM); in the assay with Proteus mirabilis, 2 µg/mL (≈ 3.21 µM). In addition, the MIC in the assay on Enterobacter cloacae is 2 µg/mL (≈ 3.21 µM); in the assay with Staphylococcus aureus [3], 0.0312 µg/mL (≈ 0.0501 µM); with Escherichia coli [4], 0.0625 µg/mL (≈ 0.1 µM); in the assay with Burkholderia cenocepacia, 16 µg/mL (≈ 25.7 µM); in the assay with Pseudomonas aeruginosa, 8 µg/mL (≈ 12.8 µM); in the assay with Staphylococcus aureus [5], at most 0.0156 µg/mL. The results for the MIC (with Enterococcus faecium; in the assay on Enterococcus faecalis; in assay [6]) were 0.0312 µg/mL (≈ 0.0501 µM), at most 0.0156 µg/mL and 0.25 µg/mL (≈ 0.402 µM), respectively.
Turning to `CC(=O)N(C)CCN1CCC2CNc3c(O)c4c(c(F)c3C21)C[C@H]1C[C@H]2[C@H](N(C)C)C(O)=C(C(N)=O)C(=O)[C@@]2(O)C(O)=C1C4=O` (mixture of isomers), the MIC was 8 µg/mL in the assay on Escherichia coli [1]; 4 µg/mL with Streptococcus pneumoniae; above 32 µg/mL in the assay with Klebsiella pneumoniae; 4 µg/mL in the assay with Staphylococcus aureus [2]; above 32 µg/mL with Acinetobacter baumannii; above 32 µg/mL with Proteus mirabilis. Also, the MIC is above 32 µg/mL in the assay on Enterobacter cloacae; above 32 µg/mL in the assay on Staphylococcus aureus [3]; 32 µg/mL with Escherichia coli [4]; above 32 µg/mL in the assay with Burkholderia cenocepacia; above 32 µg/mL in the assay on Pseudomonas aeruginosa; 1 µg/mL with Staphylococcus aureus [5]. For the same molecule, the figures for the MIC (in the assay on Enterococcus faecium; in the assay on Enterococcus faecalis; in assay [6]) were 32 µg/mL, above 32 µg/mL and above 32 µg/mL, respectively.
With `CN(C)[C@@H]1C(O)=C(C(N)=O)C(=O)[C@@]2(O)C(O)=C3C(=O)c4c(O)c5c(c(OC(F)(F)F)c4C[C@H]3C[C@@H]12)C1NCCC1CN5` (mixture of isomers), the MIC with Escherichia coli [1] is 0.5 µg/mL; in the assay on Streptococcus pneumoniae, 0.25 µg/mL; in the assay on Klebsiella pneumoniae, 2 µg/mL; in the assay on Staphylococcus aureus [2], 0.5 µg/mL; in the assay on Acinetobacter baumannii, above 32 µg/mL; in the assay on Proteus mirabilis, 4 µg/mL. Moreover, the MIC in the assay on Enterobacter cloacae was 8 µg/mL; in the assay with Staphylococcus aureus [3], 2 µg/mL; with Escherichia coli [4] it was 2 µg/mL; with Burkholderia cenocepacia it was above 32 µg/mL; in the assay with Pseudomonas aeruginosa, 32 µg/mL; in the assay on Staphylococcus aureus [5], 0.25 µg/mL. The MIC is 0.25 µg/mL in the assay with Enterococcus faecium, 0.5 µg/mL in the assay on Enterococcus faecalis and 16 µg/mL in [6].
Take `CN(C)[C@@H]1C(O)=C(C(N)=O)C(=O)[C@@]2(O)C(O)=C3C(=O)c4c(O)c5c(c(OC(F)(F)F)c4C[C@H]3C[C@@H]12)[C@@H]1[C@H](CN5)CC2CCCCN21` (stereo not given in full): the MIC was at most 0.0156 µg/mL in the assay with Escherichia coli [1]; at most 0.0156 µg/mL in the assay with Streptococcus pneumoniae; 4 µg/mL (≈ 6.17 µM) in the assay with Klebsiella pneumoniae; 0.0625 µg/mL (≈ 0.0964 µM) with Staphylococcus aureus [2]; 2 µg/mL (≈ 3.08 µM) in the assay on Acinetobacter baumannii; 4 µg/mL (≈ 6.17 µM) in the assay on Proteus mirabilis. In addition, the MIC is 4 µg/mL (≈ 6.17 µM) with Enterobacter cloacae; 0.25 µg/mL (≈ 0.385 µM) in the assay on Staphylococcus aureus [3]; 0.125 µg/mL (≈ 0.193 µM) in the assay on Escherichia coli [4]; 8 µg/mL (≈ 12.3 µM) in the assay with Burkholderia cenocepacia; 16 µg/mL (≈ 24.7 µM) with Pseudomonas aeruginosa; at most 0.0156 µg/mL with Staphylococcus aureus [5]. Further, the MIC with Enterococcus faecium was at most 0.0156 µg/mL; with Enterococcus faecalis it was 0.0312 µg/mL (≈ 0.0481 µM); in assay [6] it was 1 µg/mL (≈ 1.54 µM).
